According to ChEMBL document CHEMBL3994579, “Synthesis and antibacterial activity of novel 3-O-descladinosylazithromycin derivatives” (2017):
≈ marks a conversion by molar mass, not a printed value.

Assays:
Type in all cases: functional
Escherichia coli = experiment: Antibacterial activity against penicillin-susceptible Escherichia coli ATCC 25922 by broth microdilution method
In short: (§1)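 MICs were determined in vitro by broth microdilution following the NCCL-recommended method. Azithromycin and clarithromycin were run alongside as reference antibiotics on the same strain panel.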

Streptococcus pyogenes [1] = experiment: Potency index, ratio of azithromycin MIC to test compound MIC for erythromycin-resistant Streptococcus pyogenes R1 clinical isolate
Staphylococcus aureus [2] = experiment: Antibacterial activity against […] Staphylococcus aureus ATCC 29213 by broth microdilution method
In short: (§2)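 Broth microdilution per NCCL recommendation, read as minimal inhibitory concentration, run alongside azithromycin and clarithromycin references. Strains: S. pneumoniae B1 (erythromycin-resistant, ermB), A22072 (erythromycin-resistant, mefA), AB11 (erythromycin-resistant, erm and mef); S. aureus ATCC29213 ([…]); S. epidermidis clinical isolate (penicillin-resistant, not characterized).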

Staphylococcus aureus [3] = experiment: Antibacterial activity against erythromycin-susceptible Staphylococcus aureus ATCC 25923 by broth microdilution method; in short: as §1
[4] = tested on: Staphylococcus epidermidis; experiment: Antibacterial activity against penicillin-resistant Staphylococcus epidermidis clinical isolate by broth microdilution method; in short: as §2
Pseudomonas aeruginosa = experiment: Antibacterial activity against penicillin-susceptible Pseudomonas aeruginosa ATCC 27853 by broth microdilution method; in short: as §1
Streptococcus pyogenes [5] = experiment: Antibacterial activity against erythromycin-susceptible Streptococcus pyogenes clinical isolate by broth microdilution method; in short: as §1
Streptococcus pyogenes [6] = experiment: Potency index, ratio of clarithromycin MIC to test compound MIC for erythromycin-resistant Streptococcus pyogenes R1 clinical isolate
Bacillus subtilis [7] = experiment: Antibacterial activity against erythromycin/penicillin-susceptible Bacillus subtilis ATCC 9372 by broth microdilution method; in short: as §1
Streptococcus pneumoniae [8] = experiment: Antibacterial activity against erythromycin-resistant Streptococcus pneumoniae A22072 expressing mefA gene by broth microdilution method; in short: as §2
Streptococcus pneumoniae [9] = experiment: Antibacterial activity against erythromycin-resistant Streptococcus pneumoniae AB11 expressing ermB/mefA genes by broth microdilution method; in short: as §2
Streptococcus pneumoniae [10] = experiment: Antibacterial activity against erythromycin-resistant Streptococcus pneumoniae B1 expressing ermB gene by broth microdilution method; in short: as §2
Streptococcus pyogenes [11] = experiment: Antibacterial activity against erythromycin-resistant Streptococcus pyogenes R1 clinical isolate by broth microdilution method
Streptococcus pneumoniae [12] = experiment: Potency index, ratio of azithromycin MIC to test compound MIC for erythromycin-resistant Streptococcus pneumoniae AB11 expressing ermB/mefA genes
Streptococcus pneumoniae [13] = experiment: Potency index, ratio of clarithromycin MIC to test compound MIC for erythromycin-resistant Streptococcus pneumoniae AB11 expressing ermB/mefA genes
Streptococcus pneumoniae [14] = experiment: Potency index, ratio of azithromycin MIC to test compound MIC for erythromycin-resistant Streptococcus pneumoniae B1 expressing ermB gene
Streptococcus pneumoniae [15] = experiment: Potency index, ratio of clarithromycin MIC to test compound MIC for erythromycin-resistant Streptococcus pneumoniae B1 expressing ermB gene
Streptococcus pneumoniae [16] = experiment: Potency index, ratio of clarithromycin MIC to test compound MIC for erythromycin-resistant Streptococcus pneumoniae A22072 expressing mefA gene
Streptococcus pneumoniae [17] = experiment: Potency index, ratio of azithromycin MIC to test compound MIC for erythromycin-resistant Streptococcus pneumoniae A22072 expressing mefA gene
[18] = tested on: Staphylococcus epidermidis; experiment: Potency index, ratio of azithromycin MIC to test compound MIC for penicillin-resistant Staphylococcus epidermidis clinical isolate
Bacillus subtilis [19] = experiment: Potency index, ratio of azithromycin MIC to test compound MIC for erythromycin/penicillin-susceptible Bacillus subtilis ATCC 9372

Compound | MIC (Escherichia coli) | MIC (Staphylococcus aureus [2]) | MIC (Staphylococcus aureus [3]) | MIC [4] | MIC (Pseudomonas aeruginosa) | MIC (Streptococcus pyogenes [5]) | MIC (Bacillus subtilis [7]) | MIC (Streptococcus pneumoniae [8]) | MIC (Streptococcus pneumoniae [9]) | MIC (Streptococcus pneumoniae [10]) | MIC (Streptococcus pyogenes [11]) | Ratio (Streptococcus pneumoniae [12]) | Ratio (Streptococcus pneumoniae [13]) | Ratio (Streptococcus pneumoniae [14]) | Ratio (Streptococcus pneumoniae [15]) | Ratio (Streptococcus pneumoniae [16]) | Ratio (Streptococcus pneumoniae [17]) | further results
CCCCCCNC(=O)O[C@H]1[C@H](C)[C@@H](O[C@@H]2O[C@H](C)C[C@H](N(C)C)[C@H]2OC(C)=O)[C@](C)(O)C[C@@H](C)CN(C)[C@H](C)[C@H]2OC(=O)O[C@]2(C)[C@@H](CC)OC(=O)[C@@H]1C | 128 µg/mL (≈ 163 µM) | 32 µg/mL (≈ 40.7 µM) | 16 µg/mL (≈ 20.4 µM) | 16 µg/mL (≈ 20.4 µM) | 128 µg/mL (≈ 163 µM) | 4 µg/mL (≈ 5.09 µM) | 8 µg/mL (≈ 10.2 µM) | 64 µg/mL (≈ 81.4 µM) | 16 µg/mL (≈ 20.4 µM) | 64 µg/mL (≈ 81.4 µM) | 32 µg/mL (≈ 40.7 µM) |  |  |  |  |  |  | Ratio (Streptococcus pyogenes [1]): 8; Ratio (Streptococcus pyogenes [6]): 8
CC[C@H]1OC(=O)[C@H](C)[C@@H](OC(=O)Nc2cccc(C)c2)[C@H](C)[C@@H](O[C@@H]2O[C@H](C)C[C@H](N(C)C)[C@H]2O)[C@](C)(O)C[C@@H](C)CN(C)[C@H](C)[C@@H](OC(=O)NCc2ccccc2Cl)[C@]1(C)O | 64 µg/mL (≈ 71.8 µM) | 64 µg/mL (≈ 71.8 µM) | 2 µg/mL (≈ 2.24 µM) | 0.25 µg/mL (≈ 0.28 µM) | 64 µg/mL (≈ 71.8 µM) | 0.03 µg/mL (≈ 0.0336 µM) | 4 µg/mL (≈ 4.49 µM) | 0.5 µg/mL (≈ 0.561 µM) | 4 µg/mL (≈ 4.49 µM) | 8 µg/mL (≈ 8.97 µM) | 32 µg/mL (≈ 35.9 µM) | 8 - 256 | 8 - 256 | 8 - 256 | 8 - 256 | 8 - 256 | 8 | 
CC[C@H]1OC(=O)[C@H](C)[C@@H](OC(=O)Nc2ccccc2C)[C@H](C)[C@@H](O[C@@H]2O[C@H](C)C[C@H](N(C)C)[C@H]2O)[C@](C)(O)C[C@@H](C)CN(C)[C@H](C)[C@H]2OC(=O)O[C@@]21C | 64 µg/mL (≈ 85.3 µM) | 32 µg/mL (≈ 42.7 µM) | 4 µg/mL (≈ 5.33 µM) | 4 µg/mL (≈ 5.33 µM) | 64 µg/mL (≈ 85.3 µM) | 0.5 µg/mL (≈ 0.667 µM) | 2 µg/mL (≈ 2.67 µM) | 4 µg/mL (≈ 5.33 µM) | 1 µg/mL (≈ 1.33 µM) | 32 µg/mL (≈ 42.7 µM) | 32 µg/mL (≈ 42.7 µM) | 256 | 128 |  |  |  |  | 
CC[C@H]1OC(=O)[C@H](C)[C@@H](OC(=O)Nc2ccccc2)[C@H](C)[C@@H](O[C@@H]2O[C@H](C)C[C@H](N(C)C)[C@H]2O)[C@](C)(O)C[C@@H](C)CN(C)[C@H](C)[C@H]2OC(=O)O[C@@]21C | 128 µg/mL (≈ 174 µM) | 128 µg/mL (≈ 174 µM) | 2 µg/mL (≈ 2.72 µM) | 4 µg/mL (≈ 5.44 µM) | 128 µg/mL (≈ 174 µM) | 0.25 µg/mL (≈ 0.34 µM) | 4 µg/mL (≈ 5.44 µM) | 16 µg/mL (≈ 21.7 µM) | 16 µg/mL (≈ 21.7 µM) | 16 µg/mL (≈ 21.7 µM) | 8 µg/mL (≈ 10.9 µM) |  |  | 16 | 16 |  |  | Ratio (Streptococcus pyogenes [1]): 32; Ratio (Streptococcus pyogenes [6]): 32
CCCCCCNC(=O)O[C@@H]1[C@@H](C)N(C)C[C@H](C)C[C@@](C)(O)[C@H](O[C@@H]2O[C@H](C)C[C@H](N(C)C)[C@H]2O)[C@@H](C)[C@H](OC(=O)Nc2ccc(OC)cc2)[C@@H](C)C(=O)O[C@H](CC)[C@@]1(C)O | 128 µg/mL (≈ 148 µM) | 128 µg/mL (≈ 148 µM) | 8 µg/mL (≈ 9.23 µM) | 0.125 µg/mL (≈ 0.144 µM) | 128 µg/mL (≈ 148 µM) | 1 µg/mL (≈ 1.15 µM) | 0.5 µg/mL (≈ 0.577 µM) | 8 µg/mL (≈ 9.23 µM) | 1 µg/mL (≈ 1.15 µM) | 1 µg/mL (≈ 1.15 µM) | 32 µg/mL (≈ 36.9 µM) | 256 | 128 | 256 | 256 | 8 - 256 | 8 - 256 | Ratio [18]: 2; Ratio (Bacillus subtilis [19]): 2
CC[C@H]1OC(=O)[C@H](C)[C@@H](OC(=O)Nc2ccccc2C)[C@H](C)[C@@H](O[C@@H]2O[C@H](C)C[C@H](N(C)C)[C@H]2O)[C@](C)(O)C[C@@H](C)CN(C)[C@H](C)[C@@H](OC(=O)NCc2ccccc2)[C@]1(C)O | 64 µg/mL (≈ 74.7 µM) | 32 µg/mL (≈ 37.3 µM) | 1 µg/mL (≈ 1.17 µM) | 0.25 µg/mL (≈ 0.292 µM) | 64 µg/mL (≈ 74.7 µM) | 0.03 µg/mL (≈ 0.035 µM) | 2 µg/mL (≈ 2.33 µM) | 0.25 µg/mL (≈ 0.292 µM) | 2 µg/mL (≈ 2.33 µM) | 32 µg/mL (≈ 37.3 µM) | 128 µg/mL (≈ 149 µM) | 8 - 256 | 8 - 256 | 8 - 256 | 8 - 256 | 8 - 256 | 16 | 
CC[C@H]1OC(=O)[C@H](C)[C@@H](O[C@H]2C[C@@](C)(OC)[C@@H](O)[C@H](C)O2)[C@H](C)[C@@H](O[C@@H]2O[C@H](C)C[C@H](N(C)C)[C@H]2O)[C@](C)(O)C[C@@H](C)CN(C)[C@H](C)[C@@H](O)[C@]1(C)O [AZITHROMYCIN] | 64 µg/mL (≈ 85.4 µM) | 4 µg/mL (≈ 5.34 µM) | 0.25 µg/mL (≈ 0.334 µM) | 0.25 µg/mL (≈ 0.334 µM) | 32 µg/mL (≈ 42.7 µM) | 0.03 µg/mL (≈ 0.0401 µM) | 1 µg/mL (≈ 1.34 µM) | 4 µg/mL (≈ 5.34 µM) | 256 µg/mL (≈ 342 µM) | 256 µg/mL (≈ 342 µM) | 256 µg/mL (≈ 342 µM) |  |  |  |  |  |  | 
CC[C@H]1OC(=O)[C@H](C)[C@@H](O[C@H]2C[C@@](C)(OC)[C@@H](O)[C@H](C)O2)[C@H](C)[C@@H](O[C@@H]2O[C@H](C)C[C@H](N(C)C)[C@H]2O)[C@](C)(OC)C[C@@H](C)C(=O)[C@H](C)[C@@H](O)[C@]1(C)O [CLARITHROMYCIN] | 32 µg/mL (≈ 42.8 µM) | 32 µg/mL (≈ 42.8 µM) | 0.25 µg/mL (≈ 0.334 µM) | 0.25 µg/mL (≈ 0.334 µM) | 64 µg/mL (≈ 85.6 µM) | 0.03 µg/mL (≈ 0.0401 µM) | 0.25 µg/mL (≈ 0.334 µM) | 2 µg/mL (≈ 2.67 µM) | 128 µg/mL (≈ 171 µM) | 256 µg/mL (≈ 342 µM) | 256 µg/mL (≈ 342 µM) |  |  |  |  |  |  | 
